Source: PubChem BioAssay (several laboratories)
CRFBP-R2 agonist – agonists of CRF-BP/CRF-R2 complex, primary screen, cell-based, HEK293, calcium dye fluorescence, uHTS. activation, % at 13.2 µM. 350,000 compounds, 0.46% hits. CRF-binding protein / CRF receptor 2 complex (human). calcium dye fluorescence (FLIPR); percent of saturating CRF peptide response;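 active = activation of at least 50%, plus an integration ratio under a set limit after plate pattern correction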;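 also: plate controls were neutral control wells without compound for no effect and CRF at EC100 for full effect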
TMEM16A inh – TMEM16A chloride channel inhibitors, primary screen, cell-based, HTS; Anoctamin-1 (Mus musculus), Q8BHY3; 310,000 compounds, 1.2% hits; normalized B-score (activity score, 25-100; higher = stronger inhibition) at 10 µM; HEK293 TMEM16A/YFP iodide influx fluorescence, ionomycin; AID 588511, 2011;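 active = ratio plate-corrected score three or more library SD toward inhibition, starting fluorescence score within five deviations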;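 also: score derived from kinetic fluorescence span divided by baseline fluorescence per well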
CRFBP-R2 block – antagonists of CRF-BP/CRF-R2 complex, primary screen, cell-based, HEK293, calcium dye fluorescence, uHTS | CRF-induced calcium fluorescence | inhibition, % at 11.8 µM | 350,000 compounds, 0.59% hits | AID 588475, 2011;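 active = inhibition of the ligand-induced calcium signal above about 50% at the single tested concentration, limit read from the data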
TMEM16A act – TMEM16A chloride channel activators or potentiators, primary screen, cell-based, HTS; 340,000 compounds, 0.3% hits; AID 623877, 2012; B-score at 10 µM; HEK293 TMEM16A/YFP-H148Q/I152L, iodide quench fluorescence; active compounds read low;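 active = fluorescence-ratio B-score plate-corrected deviation score at least 3 library SD below zero, with starting fluorescence score within 5 deviations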;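 also: channel opened by trigger with iodide after compound preincubation; score built on the fluorescence ratio of max minus min over baseline; more negative score means more quench and so TMEM16A activation or potentiation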
TAAR1 antag – human TAAR1 antagonists, primary screen, Fluo-8 calcium fluorescence, CHO RD-HGA16 cells | Trace amine-associated receptor 1 (Homo sapiens), Q96RJ0 | antagonist | inhibition, % at 3 µM | 360,000 compounds, 1.5% hits | AID 624466, 2012;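 active = inhibition above a per-plate cutoff, the mean inhibition of test compounds on that plate plus 3 SD, cut at about 49% in these data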;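 also: 0% = DMSO plus EC80 beta-PEA response and 100% = DMSO alone without agonist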
Target sequence (Q96RJ0 whole entry, looked up): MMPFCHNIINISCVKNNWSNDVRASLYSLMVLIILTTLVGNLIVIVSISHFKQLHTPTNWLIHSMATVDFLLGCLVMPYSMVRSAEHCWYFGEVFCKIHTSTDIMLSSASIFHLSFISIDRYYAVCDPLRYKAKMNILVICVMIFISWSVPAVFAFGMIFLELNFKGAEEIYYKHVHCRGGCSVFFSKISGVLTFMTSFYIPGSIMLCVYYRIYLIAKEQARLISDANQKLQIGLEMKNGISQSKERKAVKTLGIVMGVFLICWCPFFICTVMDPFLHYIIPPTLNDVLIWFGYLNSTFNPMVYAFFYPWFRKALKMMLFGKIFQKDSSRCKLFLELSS
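Test system: hTAAR1-expressing CHO RD-HGA16 cells, Gα16-coupled; Probe or stimulus: EC80 β-phenethylamine stimulus; Compound dosing: single nominal final test compound concentration of 3 µM; Timing: 140 s kinetic read after compound, 140 s after agonist; Signal: Fluo-8 calcium-sensitive fluorescence; Measure: % inhibition of agonist calcium response; Controls: DMSO and EC80 PEA controls.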
TAAR1 agonist – human TAAR1 agonists, primary screen, Fluo-8 calcium fluorescence, CHO RD-HGA16 cells. Trace amine-associated receptor 1 (Homo sapiens), Q96RJ0. vehicle wells 0%, saturating PEA agonist 100%. activation, % at 3 µM. 360,000 compounds, 0.99% hits;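 active = activation above the mean activation of all test compounds in the run plus 3 SD, cut at about 38% in these data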
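Assay system – CHO-derived RD-HGA16 cells with stable Gα16 and human TAAR1 · Compound dosing – one-point dosing at 3 µM (nominal) · Incubation – 17-24 h seeding, 75 min 37 °C dye, 30 min RT · Measured by – kinetic Fluo-8 calcium fluorescence · Control set – DMSO vehicle as 0%, PEA at EC100 as 100% · Repeats – single well for each compound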
Numbers without * were called inactive; i = inactive; . = not tested or not shown. An excerpt weighted towards active compounds, which were near 3.9% of everything screened.

SMILES | CRFBP-R2 agonist | TMEM16A inh | CRFBP-R2 block | TMEM16A act | TAAR1 antag | TAAR1 agonist
CC(=O)Oc1ccc(-c2nc(-c3cccnc3)no2)cc1 | -1.5 | i | -16.3 | -14.7* | -7.8 | -0.3
O=C1NN(c2ccccc2)C(=O)/C1=C\c1ccccc1OCC(=O)N1CCOCC1 | -0.4 | 25* | -18.1 | i | -17.3 | 9.8
COc1ccc(OCCCC(=O)Nc2cccnc2)cc1 | -4.5 | i | 53.0* | i | 9.9 | -0.9
O=C(CCN1C(=O)[C@@H]2Cc3ccccc3CN2C1=O)N[C@H](C(=O)O)c1ccccc1 | -1.6 | i | 0.6 | i | -6.7 | 4.9
C[C@@H]1CCCCO[C@H](CN(C)Cc2ccc(C(F)(F)F)cc2)[C@@H](C)CN([C@H](C)CO)C(=O)c2cc(NS(=O)(=O)c3cn(C)cn3)ccc2O1 | 0.0 | . | 0.0 | . | -8.5 | 0.9
O=C1C(Oc2ccccc2)C(c2cccs2)N1Cc1ccc2c(c1)OCO2 (configuration not stated) | 10.7 | i | 24.9 | i | 35.7 | 14.2
O=C(O)COc1ccccc1C1C2C(=O)N(c3ccc(F)cc3)C(=O)C2ON1c1ccccc1 (configuration not stated) | -0.1 | i | -11.0 | i | 45.0 | 10.5
Clc1ccc(CNc2nc(N3CCOCC3)nc(N3CCOCC3)n2)cc1 | -3.8 | i | 1.3 | -7.64* | -15.9 | 8.6
CCOC(=O)[C@]12CCCC=C1N(Cc1ccco1)C(=O)[C@H](CC(=O)N1CCN(C(=O)c3ccco3)CC1)C2 | . | . | . | . | -32.6 | -0.3
CC1(C)CC[C@]2(CO)[C@@H](O)C[C@]3(C)C(=CCC4[C@@]5(C)CC[C@H](O)C(C)(C)C5CC[C@]43C)[C@@H]2C1 (some centres not stated) | . | i | . | . | . | .
CCOc1ccc2oc(C(=O)Nc3ccc(N4CCOCC4)cc3)c(C)c2c1 | -0.7 | i | -16.8 | i | 50.3* | 18.5
CCC(=O)Nc1ccc(NC(=O)c2oc3ccccc3c2C)cc1 | -0.7 | i | 98.2* | i | -2.1 | 14.1
O=S(=O)(Nc1ccccc1Cl)c1ccc(NS(=O)(=O)c2cccs2)cc1 | 0.1 | i | 1.4 | i | 7.8 | 38.0*
CC(C)n1nnnc1-c1cc(Cl)cc(Cl)c1 | -0.1 | i | -8.5 | i | -12.8 | 0.7
CCCCn1c(N)c(N(Cc2ccccc2OC)C(=O)c2c(CC)noc2C)c(=O)[nH]c1=O | 0.3 | i | 78.3* | i | -10.5 | -0.9
CCN(C(=O)CCc1nc(-c2ccc(OC)cc2)no1)c1cc(OC)ccc1OC | 1.1 | 25* | 16.5 | i | 1.1 | -1.3
O=C(COc1ccccc1F)Nc1ccccc1C(=O)NC1CC1 | -0.3 | . | -4.5 | i | 51.6* | 6.8
O=C(CSCC(=O)N1CCCCC1)Nc1nc(-c2ccc(Cl)s2)cs1 | 33.7 | i | -44.5 | i | 54.5* | 1.2
CN(C)/C=C/C(=O)c1ncc(C(F)(F)F)cc1Cl | -1.1 | i | -7.2 | i | 18.4 | -2.6
O=S(=O)(c1cccc(COc2ccc(Cl)cc2Cl)c1)N1CCOCC1 | 3.6 | i | -4.8 | i | 4.4 | -0.2
CC(=O)c1cc(NC(=O)c2cccc(C(F)(F)F)c2)c(=O)oc1/C=C/N(C)C | 75.7* | i | -119.5 | i | 0.6 | 9.2
Cc1ccc(C(=O)Nc2ccccc2SCC2CSc3nc4ccccc4c(=O)n32)cc1 (configuration not stated) | 1.2 | i | 11.6 | i | -5.8 | 8.2
O=C(COC(=O)c1cc(Cl)ccc1O)NCCNC(=O)COC(=O)c1cc(Cl)ccc1O | 2.9 | i | -5.7 | i | 6.8 | 2.9
COc1ccc(/C=N/N(C(C)=O)c2nc(-c3ccc(C)cc3)cs2)cc1 | 0.0 | i | -2.6 | -7.17* | -13.2 | 8.3
C#Cc1cccc(Nc2nc(NCCOC)nc3ccsc23)c1 | . | . | . | . | 56.7* | 8.5
SMILES | CRFBP-R2 agonist | TMEM16A inh | CRFBP-R2 block | TMEM16A act | TAAR1 antag | TAAR1 agonist
CCCCNC(=O)Nc1nc2ccc(CC)cc2s1 | 0.0 | i | -21.8 | i | -4.9 | -0.4
Cc1[nH]c(=O)c(S(=O)(=O)c2ccccc2)c(C)c1Cl | -0.4 | i | -2.0 | i | -10.2 | 0.1
CCOc1ccccc1N(C(=O)c1snc(C(N)=O)c1N)C(C(=O)NCc1ccccc1)c1ccc(O)cc1 (configuration not stated) | 0.5 | . | 4.3 | i | 6.4 | 8.4
CCN(CC)c1ccc(NC(=O)Nc2ccccc2)cc1 | -0.3 | i | -8.3 | i | 49.9* | 25.4
COc1ccc(-n2cnnc2SCC(=O)Nc2ccccc2F)cc1 | -1.3 | i | 2.1 | i | -0.5 | 2.9
Cc1cccc(C(=O)Nc2ccc(C(=O)/C=C/c3ccncc3)cc2)c1 | 0.5 | i | -0.5 | i | 60.2* | 18.3
CCCCNc1c(-c2ccc(OC)c(SC3CCCCC3)c2)nc2cnccn12 | 5.2 | i | -15.2 | i | . | .
CCc1cc(/C(Cc2ccc3ccccc3n2)=N\O)c(O)cc1O | -2.6 | 100* | -6.1 | i | 8.5 | 5.7
CC(C)(C)OC(=O)COc1cc(OCC(=O)OC(C)(C)C)c2c(=O)cc(-c3ccccc3)oc2c1 | 1.1 | 100* | -7.6 | i | 29.5 | 4.1
CCSc1cc(C)nc2ncnn12 | 0.3 | i | 10.0 | -19.4* | -25.2 | 1.9
COc1ccc(CC(=O)NNC(=O)c2nn(Cc3ccccc3)c(=O)c3ccccc23)cc1OC | -2.2 | i | 0.4 | i | -27.6 | 0.7
COc1ccc(CN(C)Cc2nc3scc(-c4ccccc4)c3c(=O)[nH]2)cc1OC | 0.3 | i | 59.8* | i | -6.1 | -0.3
CC(C)C(NS(=O)(=O)c1c(Cl)cccc1Cl)C(=O)OCC(=O)c1c[nH]c2ccccc12 (configuration not stated) | 7.5 | i | -51.1 | i | 20.4 | 6.9
COc1ccccc1N1CCN(CC(=O)Nc2ccccc2C(=O)NCCc2ccccc2)CC1 | -0.8 | . | -10.3 | i | 55.0* | 11.0
COc1ccc(NC(=O)Cn2c3ccccc3c3nc4n(c(=O)c32)CCS4)cc1OC | -1.3 | i | -9.6 | -54.4* | -11.6 | 0.1
S=C(NCc1ccco1)N1CCN(c2nc(-c3ccc(Cl)cc3)cs2)CC1 | -0.4 | i | 3.4 | i | 23.7 | 1.2
CC1(C(=O)NS(=O)(=O)c2cccc(OC(F)F)c2)CCN1C(=O)CC(c1ccccc1)c1ccccc1 (configuration not stated) | . | . | . | . | -2.6 | -0.4
Cc1cc[n+](-c2[nH]c(=O)sc2/C=N/N=C(\[O-])c2ccncc2)cc1C | 8.0 | i | -13.2 | i | -17.4 | 4.6
CCc1ccccc1N=C1S/C(=C/c2ccccc2OCC(=O)N2CCOCC2)C(=O)N1C | -8.4 | i | -7.4 | i | 15.3 | 30.7
CCCC1=NN(C(=O)C(=O)Nc2ccc(Br)cc2)C(O)(C(F)(F)F)C1 (configuration not stated) | 2.5 | 25* | -14.3 | i | 10.4 | 7.7
